ChEMBL document CHEMBL3227943, “Synthesis and mutagenicity of 5,11-dimethylchrysene and some methyl-oxidized derivatives of 5-methylchrysene” (J Med Chem, 1979)

Key:
Salmonella typhimurium [1] = experiment: Toxicity in Salmonella typhimurium TA 100 at 5 to 100 ug in presence of Fischer-344 rat liver S9 fraction; format: organism-based, Salmonella enterica subsp. enterica serovar Typhimurium
Method in brief: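 Percent survivors were measured with diluted TA100 broth culture under the same S-9 plating conditions as the mutagenicity assay, except that excess histidine was added to the top agar.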

Salmonella typhimurium [2] = experiment: Mutagenic activity in Salmonella typhimurium TA 100 at 5 to 100 ug by Ames test in presence of Fischer-344 rat liver S9 fraction; format: toxicity, organism-based, Salmonella enterica subsp. enterica serovar Typhimurium
Method in brief: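 TA100 plate-incorporation assay: compound in 50 µL Me₂SO, 0.1 mL overnight broth culture, 200 µL S-9 mix and 2 mL top agar (45 °C), poured on minimal glucose agar. S-9 from Aroclor 1254-induced rats (500 mg/kg, 5 days earlier); mix per mL: 100 µmol K phosphate pH 7.4, 8 µmol MgCl₂, 5 µmol G6P, 4 µmol NADP⁺. His⁺ revertants/plate, mean of four trials.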

Salmonella typhimurium [3] = experiment: Mutagenic activity in Salmonella typhimurium TA 100 at 5 to 100 ug by Ames test in presence of Fischer-344 rat liver S9 fraction relative to 5-methylchrysene
Salmonella typhimurium [4] = experiment: Mutagenic activity in Salmonella typhimurium TA 100 at 5 to 100 ug by Ames test in absence of Fischer-344 rat liver S9 fraction; format: toxicity, organism-based, Salmonella enterica subsp. enterica serovar Typhimurium; conditions: in vivo
Salmonella typhimurium [5] = experiment: Mutagenic activity in Salmonella typhimurium TA 100 at 50 ug by Ames test in absence of Fischer-344 rat liver S9 fraction; format: toxicity, organism-based, Salmonella enterica subsp. enterica serovar Typhimurium; conditions: in vivo

| SMILES | Activity (Salmonella typhimurium [1]) | Activity (Salmonella typhimurium [2]) | Activity (Salmonella typhimurium [3]) | Activity (Salmonella typhimurium [4]) | Activity (Salmonella typhimurium [5]) |
| --- | --- | --- | --- | --- | --- |
| Cc1cc2ccccc2c2ccc3ccccc3c12 | Non-toxic | Toxic | – | – | – |
| Cc1cc2ccccc2c2c(C)cc3ccccc3c12 | Non-toxic | Toxic | – | – | – |
| OCc1cc2ccccc2c2ccc3ccccc3c12 | Non-toxic | – | Non-toxic | – | – |
| CC(=O)OCc1cc2ccccc2c2ccc3ccccc3c12 | Non-toxic | – | Non-toxic | – | – |
| COC(=O)c1cc2ccccc2c2ccc3ccccc3c12 | Non-toxic | – | Non-toxic | – | – |
| OCc1cc2ccccc2c2ccc3c(c12)CCCC3 | Non-toxic | – | Non-toxic | – | – |
| COC(=O)c1cc2ccccc2c2ccc3c(c12)CCCC3 | Non-toxic | – | Non-toxic | – | – |
| O=c1oc2cccc3ccc4c5ccccc5cc1c4c32 | Non-toxic | Toxic | – | Non-toxic | – |
| Cc1cc2ccccc2c2ccc3c(c12)C=CC(O)C3O (stereo not drawn) | – | – | – | – | Toxic |
